Bioassay records as filed in PubChem.
Only some compounds are listed: those with a hit (about 0.89% of all), similar ones and a draw of the others.
PG9 Ab binder = binds the HIV-1 gp120 antibody PG9 | AID 624416 | inhibition, % at 6.7 µM | TR-FRET gp120-PG9 antibody binding | actives 0.43% (n = 360,000); in the data active = inhibition above about 8.5%
ABCB6 inh MLPCN = human ABCB6 transporter inhibition. Q9NP58. K562-ABCB6 porphyrin accumulation, flow cytometry, 1 h; active compounds read low. fluorescence ratio to DMSO, % at 10 µM. actives 0.19% (n = 360,000). AID 602162;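 active = fluorescence ratio to DMSO below 75%, the collection mean minus 3 SD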;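 note: signal is porphyrin accumulated inside mitochondria; 100% equals median channel fluorescence of DMSO control wells; lower ratio means ABCB6 inhibition with less porphyrin fluorescence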
Target sequence (Q9NP58 whole entry, looked up): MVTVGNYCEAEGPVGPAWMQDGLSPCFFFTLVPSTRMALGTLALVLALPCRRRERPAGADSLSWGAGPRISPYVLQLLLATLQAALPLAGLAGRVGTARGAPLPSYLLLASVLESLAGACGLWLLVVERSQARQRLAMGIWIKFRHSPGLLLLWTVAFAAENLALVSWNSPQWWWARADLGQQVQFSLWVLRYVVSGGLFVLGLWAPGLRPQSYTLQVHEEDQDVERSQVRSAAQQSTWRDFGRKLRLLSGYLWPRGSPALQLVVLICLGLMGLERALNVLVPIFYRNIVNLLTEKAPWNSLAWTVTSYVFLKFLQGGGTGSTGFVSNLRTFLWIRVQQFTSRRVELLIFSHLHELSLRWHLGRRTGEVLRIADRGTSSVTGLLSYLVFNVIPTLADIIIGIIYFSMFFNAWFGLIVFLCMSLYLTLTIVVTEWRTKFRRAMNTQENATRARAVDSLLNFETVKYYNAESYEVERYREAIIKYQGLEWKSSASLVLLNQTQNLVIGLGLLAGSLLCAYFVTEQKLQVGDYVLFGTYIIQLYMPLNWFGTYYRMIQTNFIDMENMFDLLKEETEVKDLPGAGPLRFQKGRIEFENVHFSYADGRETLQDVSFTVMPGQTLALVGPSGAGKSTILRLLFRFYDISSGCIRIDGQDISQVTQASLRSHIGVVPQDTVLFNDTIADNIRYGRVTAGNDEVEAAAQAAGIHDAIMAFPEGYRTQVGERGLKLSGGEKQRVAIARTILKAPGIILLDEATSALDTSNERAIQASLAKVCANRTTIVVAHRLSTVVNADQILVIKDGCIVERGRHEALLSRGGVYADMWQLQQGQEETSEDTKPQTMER
hiPSC survival = increases survival of single human iPS cells. hiPSC single-cell survival, ATPlite luminescence; 100% = ROCK inhibitor wells, 0% = DMSO. survival enhancement, % at 20 µM. actives 0.044% (n = 360,000). AID 602274; in the data active = survival enhancement above about 18%;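 note: cells exposed to compounds for 16 hours before the ATP read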
Arrestin-AP2 inh = human beta-arrestin and AP2 interaction inhibition; FITC-arrestin peptide / GST-AP2 beads, flow cytometry; AP2 beta2 appendage carries R879A mutation; inhibition, % at 10 µM; actives 0.31% (n = 340,000); AID 504490;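 active = inhibition above a set limit, near 3 SD of compounds lacking own fluorescence, cut at about 54% in these data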;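 note: plate controls were DMSO wells for no effect and 5 µM unlabelled arrestin peptide for full effect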
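test system = AP2 appendage R879A on GSH beads | buffer or medium = PBS plus Tween 20 (0.05%) and BSA (0.1%) | incubation = 12 min plus 1 h, RT | detection = bead flow cytometry, FITC channel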
PG9 binder conf = PG9 antibody binding, confirmed | shares compounds with PG9 Ab binder | TR-FRET PG9 antibody binding, biochemical | inhibition, % at 6.7 µM | actives 90% (n = 1,500) | AID 651571; in the data active = inhibition above about 9%
PGV04 Ab binding = PGV04 control antibody binding, counter-screen. shares compounds with PG9 Ab binder. TR-FRET PGV04 antibody-gp120 binding, biochemical. inhibition, % at 6.7 µM. actives 95% (n = 1,500). AID 651604; in the data active = inhibition above about 9.5%
PG9 binder DR = small molecules binding HIV-1 gp120 antibody PG9 | shares compounds with PG9 Ab binder | TR-FRET PG9 antibody-gp120 binding inhibition | IC50, µM | 95 tested, under 10 active | AID 651848; in the data active = IC50 below about 10 µM
PGV04 DR counter = counter-screen for PG9 binders: binding to control antibody PGV04 | TR-FRET binding to control antibody PGV04 | IC50, µM | shares compounds with PG9 Ab binder | actives 20% (n = 95)
PG126 binding DR = counter-screen for PG9 binders: binding to control antibody PG126. shares compounds with PG9 Ab binder. actives 20% (n = 95). TR-FRET binding to antibody PG126, counterscreen. IC50, µM
An asterisk follows results filed as active; i = inactive; / = no result given. Cut-off read from the data, not from the text of the source, unless noted: active = IC50 below about 9 µM; inactive = the rest.

SMILES	PG9 Ab binder	ABCB6 inh MLPCN	hiPSC survival	Arrestin-AP2 inh	PG9 binder conf	PGV04 Ab binding	others
CCOC(=O)/C(C#N)=C/c1cc2ccccc2nc1N1CCCCC1	26.8*	401.0	-2.6	6.3	25.2*	29.7*
COc1ccccc1Cn1c(=S)[nH]c2ccc(F)cc2c1=O	32.4*	109.0	-0.3	-10.8	18.4*	17.1*	PG9 binder DR=i;PGV04 DR counter=i;PG126 binding DR=i
O=C(Cc1ccccc1)Nc1nc2ccccc2s1	0.1	92.0	-1.7	1.9	/	/
CS(=O)(=O)c1ccc2sc(NC(=O)c3cc4ccccc4o3)nc2c1	7.3	96.0	-0.4	-25.6	/	/
COc1ccc(NS(=O)(=O)c2ccc(F)c(Cl)c2)cn1	-2.9	114.0	2.2	16.4	/	/
COc1ccc(N2C[C@@]3(O)CC[C@@H](O)[C@@H](OC)[C@@H]3[C@@]2(C)[C@H](O)CC=C(C)C)cc1	1.2	/	/	/	/	/
Cc1cc(NCCCOC(C)C)n2c(nc3ccccc32)c1C#N	10.7*	105.0	0.3	-2.8	21.9*	32.6*
COc1ccc(Nc2nc3ccc(C)cc3cc2C#N)c(OC)c1	0.2	106.0	-1.2	-16.4	/	/
Cc1ccc(NC(=O)COC(=O)c2ccc(-n3cccn3)cc2)cc1C	13.0*	99.0	-0.8	-0.1	18.1*	28.7*
O=C(N[C@H](C(=O)N1CCC[C@H]1C(=O)NCCc1ccccc1Cl)c1ccccc1)C1CCCC1	2.1	/	/	/	/	/
Cc1ccc(/C(O)=C2/C(=O)C(=O)N(CCN3CCOCC3)C2c2cccnc2)cc1 (stereo not given)	0.0	103.0	-1.5	-0.5	/	/
COc1ccc(C(=O)NNC(=O)CCC(=O)NNC(=O)c2ccc(OC)cc2)cc1	-0.4	99.0	0.5	3.8	/	/
O=C(Nc1nnc(SCc2ccccc2)s1)c1cc2c(s1)CCCC2	9.7*	101.0	3.8	6.4	20.7*	17.3*	PG9 binder DR=i;PGV04 DR counter=i;PG126 binding DR=i
O=C(Cc1ccccc1)Nc1nc(=O)c2ccccc2s1	67.6*	100.0	0.6	-0.1	71.7*	77.9*
CCSc1nnc(NC(=O)c2csc3c2CCCC3)s1	9.2*	102.0	-1.3	-7.5	23.8*	37.5*
Cc1cnc(NC(=O)CCCSc2nc3ccccc3s2)s1	13.4*	96.0	0.0	8.0	18.0*	24.6*
Cc1c(N2C(=O)C(=O)/C(=C(/O)c3ccc(Br)cc3)C2c2cccnc2)c(=O)n(-c2ccccc2)n1C (stereo not given)	22.4*	97.0	-1.0	2.7	30.7*	38.4*
CCCc1cc(=O)oc2cc(OCC(=O)Nc3ccc(S(N)(=O)=O)cc3)ccc12	17.7*	100.0	0.2	9.3	23.9*	22.5*	PG9 binder DR=>67.1;PGV04 DR counter=>67.1;PG126 binding DR=>67.1
CN(C(=O)c1cccc(NC(=O)Cc2ccc(NC(=O)C3CCN(C(=O)CCc4ccccc4)CC3)cc2)c1)C1CCCC1	-0.6	/	/	/	/	/
O=C(Nc1nnc(SCc2ccc(F)cc2)s1)c1ccc2ncsc2c1	9.7*	97.0	-1.7	-7.7	19.4*	25.4*
Cn1cc(C2NC(=O)c3ccccc3N2)c2ccccc21 (stereo not given)	20.3*	123.0	-1.9	-18.8	9.9*	21.6*
COc1ccc(Cl)cc1NC(=O)c1nnn(CC(=O)Nc2ccc3c(c2)OCO3)c1N	10.1*	94.0	-0.2	-9.6	19.8*	26.9*
C[C@@H]1CNCCN1c1ccc(N2CCS(=O)(=O)CC2)c(C#N)c1	-4.3	/	/	/	/	/
Cc1nn(-c2ccc(F)cc2)c(Cl)c1/C=C/C(=O)OCC(=O)Nc1ccc(F)cc1F	0.3	95.0	2.8	9.0	/	/
O=C(Nc1nc(=O)c2ccccc2s1)c1ccc(Cl)cc1	25.0*	85.0	-0.3	21.4	49.8*	68.2*
COc1ccc(-c2ncn(CCc3ccccc3OC)c2CC(C)C)cc1	-0.8	/	/	/	/	/
C=CCO[C@H]1CN(C(=O)OC)[C@@H]2C[C@H]1Oc1ccccc12	-0.6	/	/	/	/	/
COC(=O)[C@H](Cc1ccccc1)N1CC(N2CCCC2)CS1(=O)=O (stereo not given in full)	1.3	/	/	/	/	/
O=C(Nc1nc(=O)c2ccccc2s1)c1ccc(F)cc1	41.5*	94.0	-0.7	5.2	65.8*	78.0*
